# From PubChem
# Shown are actives, neighbours in structure and some others; about 1.9% of the full set was active somewhere.
# RAD52 anneal inh – RAD52 (human) annealing inhibition. P43351. inhibition, % at 18.7 µM. hit rate 0.46% among 360,000. recombinant RAD52 DNA annealing, FRET fluorescence;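 active = every replicate showing at least 50% inhibition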
# Target sequence (P43351 whole entry, looked up): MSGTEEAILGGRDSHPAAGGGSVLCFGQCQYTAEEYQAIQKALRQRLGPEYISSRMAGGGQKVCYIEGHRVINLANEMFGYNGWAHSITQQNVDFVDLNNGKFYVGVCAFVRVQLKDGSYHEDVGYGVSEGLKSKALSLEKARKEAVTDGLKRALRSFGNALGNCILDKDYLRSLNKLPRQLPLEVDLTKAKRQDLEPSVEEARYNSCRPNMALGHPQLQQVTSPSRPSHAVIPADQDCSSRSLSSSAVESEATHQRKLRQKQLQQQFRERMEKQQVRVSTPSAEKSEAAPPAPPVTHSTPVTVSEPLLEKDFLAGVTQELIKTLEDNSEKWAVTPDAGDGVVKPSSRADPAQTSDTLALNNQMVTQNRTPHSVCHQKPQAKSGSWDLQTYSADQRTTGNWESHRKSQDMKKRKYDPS
# rRNA inh HTS – inhibits bacterial ribosomal RNA function over humanized ribosomes; AID 720706; GFP signal change (wild-type ribosome), % (no concentration beside the values); E. coli WT GFP vs humanized-ribosome RFP mutants, fluorescence, 24 h; active compounds read low; DMSO median 0, no signal -100; hit rate 1.6% among 350,000;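 active = significant combined selectivity score with lowered wild-type GFP, culture density cut under 30%, mutant RFP and density less affected; inactive = any of these conditions unmet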
# Cneo AK release – Cryptococcus neoformans lysis via adenylate kinase release. AID 651654. C. neoformans lysis, adenylate kinase release luminescence, 4 h; normalised: neutral wells 0, clomiphene wells 100. hit rate 0.2% among 360,000. lysis activity, % at 15 µM;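 active = mean lysis activity across replicates of at least 80%, whatever share of replicates individually reach that level; inactive = mean lysis activity below 80%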
#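 read-out = cell lysis signal | test system = log-phase Cryptococcus neoformans yeast cells | input = cells at 5 × 10^6 per mL | medium = fresh YPD growth medium | signal = luminescent adenylate kinase detection reagent | timing = 4 h at 37 °C static, read 1 h later | dosing = single dose | controls = Clomiphene as positive lysis control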
# PglD DTNB – PglD (C. jejuni) enzyme inhibition; inhibition, % at 12.5 µM; hit rate 0.098% among 360,000; purified PglD enzyme, DTNB colorimetric CoA detection; in the data active = inhibition above about 16%, passing the limit was not always enough
# RAD54 branch – blocks human RAD54 Holliday junction branch migration. Q92698. FAM/BHQ fluorescence. inhibition, % at 10.4 µM. hit rate 0.14% among 360,000. AID 602329;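 active = mean normalized replicate activity at least 40 and at least half of replicates scoring 40 or more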;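 also: 0% = median of neutral control wells and 100% = median of positive control wells; inhibitors cause a drop in the FAM fluorescence signal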
# * hit, by the source's call; . = no result given.
SMILES,RAD52 anneal inh,rRNA inh HTS,Cneo AK release,PglD DTNB,RAD54 branch
Cc1oc2ccc(O)cc2c1C(=O)c1ccc(Br)cc1,-5,-23*,.,.,.
Cc1[nH]c2ccccc2c1/C=N/NC(=O)c1cccs1,-85,-24*,.,.,.
CNC(=O)c1ccsc1NC(=O)c1ccc(Cl)s1,-14,-28*,1,-2,3
O=C(NNc1ccc([N+](=O)[O-])cc1[N+](=O)[O-])C1C2CCCCC21 (configuration not stated),-9,5,.,.,.
O=C(COC(=O)CCC(=O)c1ccc(F)cc1)NCc1ccccc1Cl,-12,-30*,0,6,-1
O=C(NCc1ccccc1)[C@@H]1[C@@H](CO)[C@@H]2Cn3c(ccc(-c4cccc(F)c4)c3=O)[C@H]1N2,12,2,-2,19,1
Cc1nc(NCC2CCCO2)c2nnn(Cc3ccccc3)c2n1 (configuration not stated),-9,-17*,.,.,.
CCN(CC)c1c([N+](=O)[O-])c(=O)n(CC)c2ccccc12,-18,-35*,0,-8,-7
Cc1ccc(C)c(S(=O)(=O)Nc2ccc(S(=O)(=O)Nc3ncccn3)cc2)c1,-10,-6,-3,-7,-4
C[C@H]1CN([C@@H](C)CO)C(=O)Cc2cc(NC(=O)NC3CCCCC3)ccc2O[C@@H]1CN(C)Cc1ccccc1,11,2,9,-4,-4
COc1ccccc1NC(=O)N1CC[C@H]2[C@@H]1c1cc(C#Cc3ccc(F)cc3)ccc1N(C)[C@H]2CO,74*,2,39,3,-2
CN(CCCC(=O)O)c1ccc(N=Nc2ccc([N+](=O)[O-])cc2)cc1,-3,-31*,.,.,.
Cc1ccccc1-c1ccc([C@H]2[C@@H](CO)N3CCCCN(Cc4cccnc4)C[C@H]23)cc1,3,0,4,6,-3
CCCc1ccc(-c2ccc(/C=C/C(=O)O)cc2)nc1,-11,-26*,.,.,.
O=C(Nc1ccccc1F)N1CCCCN2[C@H](CO)[C@@H](c3ccc(C4=CCCCC4)cc3)[C@H]2C1,56*,.,5,6,-11
COCCNC(=O)c1cc2c(=O)n(C)c3ccccc3c2n1C,-13,-6,1,2,-5
COc1ccc(N2CCN(c3ccc(N4C(=O)CC(C)C4=O)cc3[N+](=O)[O-])CC2)cc1 (configuration not stated),-7,-29*,-5,-3,-7
COc1ccc(N(CC(=O)Nc2cc(Cl)ccc2C)S(=O)(=O)c2c(C)noc2C)cc1,-8,-29*,-1,4,-4
O=C(CNC(=O)c1ccco1)OCc1ccc(C(=O)c2ccccc2)cc1,-22,-33*,.,.,.
S=c1[nH]nc(-c2ccccc2)n1/N=C/c1cccs1,-14,-19*,14,4,-4
CCCCCc1cc(=O)oc2c(C(CCN3CCCC(C)C3)c3ccc(OC)cc3)c(OC)cc(OC)c12 (configuration not stated),16,-37*,28,1,6
O=C(O)CC/C(=C\c1ccc(N2CCCC2)c([N+](=O)[O-])c1)c1nc2ccccc2s1,3,-40*,.,.,.
CN(CCOc1ccccc1)CC(=O)Nc1ccc(Cl)c(S(=O)(=O)N(C)C)c1,-44,-37*,.,.,.
Cc1ccc(S(=O)(=O)NN2C(=O)/C(=C/c3cccs3)SC2=S)cc1,-1,-34*,-4,-10,-5
COc1ccccc1N1CCN(C(=O)CCc2nnc3ccc(N4CCC(C)CC4)nn23)CC1,-2,-23*,-1,1,11
SMILES,RAD52 anneal inh,rRNA inh HTS,Cneo AK release,PglD DTNB,RAD54 branch
CCC(=O)Nc1ccc(C(=O)CSc2nnc(-c3ccccc3F)n2C2CC2)cc1,-22,.,.,.,.
O=C(NCc1nc2ccccc2[nH]1)c1ccc(S(=O)(=O)N2CCOCC2)cc1,.,.,-3,3,16
CC(C)/C(=N\NC(=O)Nc1ccccc1)c1ccccc1,.,.,-1,0,-19
CC(C)NC(=O)N(C)C[C@@H]1Oc2ccc(NS(C)(=O)=O)cc2CC(=O)N(C)C[C@@H]1C,.,4,.,.,.
COc1ccc(NC2=C(C(C)=O)C(c3ccccc3)C(C(C)=O)C(C)(O)C2)cc1 (configuration not stated),-24,-27*,.,.,.
C[C@@H]1CN([C@H](C)CO)C(=O)c2cccc(NC(=O)c3ccncc3)c2O[C@H]1CN(C)S(C)(=O)=O,-4,1,-1,6,-4
CCOC(=O)COc1cc(-n2c(=S)[nH]c3ccccc3c2=O)c(Cl)cc1Cl,-6,-23*,.,.,.
CC(=O)Nc1ccc(SCC(=O)N(C)CC(=O)Nc2ccccc2Cl)cc1,4,.,0,2,0
CO[C@H]1CN(C)C(=O)c2ccc(NC(C)=O)cc2OC[C@H](C)N(Cc2cncnc2)C[C@@H]1C,.,2,.,.,.
Cn1nnnc1SCc1nc2scc(-c3ccccc3)c2c(=O)[nH]1,-86,-14,-1,3,-4
CNC(=O)C[C@H]1CC[C@H]2[C@@H](COc3ccc(NC(=O)Nc4ccccc4)cc3C(=O)N2C)O1,17,1,110*,1,-7
Cc1cc(C(=O)Nc2ccccc2C(=O)N2CCCCC2)ccc1[N+](=O)[O-],3,8,-3,-4,-6
O=C(c1ccc2c(=O)n(C3CCCC3)c(=S)[nH]c2c1)N1CCCCCC1,-1,-28*,.,.,.
Cc1ccccc1-n1ncc2c(SCC(=O)NC3CCCC3)ncnc21,-2,12,0,2,-9
CNC(=O)C[C@H]1CC[C@H]2[C@@H](COC[C@@H](O)CN2Cc2ccccc2F)O1,12,-1,51,1,2
CCC(=O)N1N=C(c2ccc(C)cc2)CC1c1ccco1 (configuration not stated),-22,-16,.,.,.
CC(C)NC(=O)N1[C@H](CO)[C@H]2c3ccccc3N(C(=O)Nc3ccccc3)C[C@H]21,0,0,-6,4,4
COc1cc(C(=O)Nc2ccc3ccccc3c2)cc(OC)c1OC,-21,-25*,.,.,.
O=C(NC1CCCCC1)N[C@@H]1CC[C@@H](CCNS(=O)(=O)c2ccc(Cl)cc2)O[C@H]1CO,10,-3,94*,0,5
Cc1noc(C)c1S(=O)(=O)Nc1ccc2c(c1)C(=O)N([C@H](C)CO)C[C@@H](C)[C@@H](CN(C)Cc1ccc3c(c1)OCO3)OCCCC[C@H](C)O2,-7,0,3,-2,-3
CC1=NC(=O)C(N=Nc2cccc(C(=O)O)c2)N1c1ccccc1 (configuration not stated),4,-31*,.,.,.
C[C@H](NC(=O)N(C)C[C@H]1OCc2ccccc2-c2ccccc2C(=O)N([C@H](C)CO)C[C@@H]1C)c1ccccc1,.,-2,.,.,.
Cc1ccc(-c2nc3ccc(NS(=O)(=O)c4ccccc4)cc3[nH]2)o1,-17,-32*,-2,2,-3
